{"source": "ChEMBL document CHEMBL4425094", "about": "“Novel Benzo[a]quinolizidine Analogs Induce Cancer Cell Death through Paraptosis and Apoptosis” (J Med Chem, 2016)", "key": {"PC-3 [1]": {"tested_on": "PC-3", "experiment": "Induction of apoptosis in human PC3 cells assessed as necrotic cells at 2 uM after 24 hrs by Annexin V-FITC/propidium iodide based flow cytometric analysis (reference value: 1.1 %)", "type": "functional", "summary_of_the_method": "(§1)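 PC3 cells exposed to 0.5, 1 or 2 μM for 24 h, then stained with Annexin V-FITC and PI and analyzed by FACSCalibur flow cytometry. Populations assigned as necrotic (Annexin V−/PI+), late apoptotic (double positive), normal (Annexin V−/PI−) and early apoptotic (Annexin V+/PI−). DMSO vehicle control.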"}, "PC-3 [2]": {"tested_on": "PC-3", "experiment": "Induction of ER stress in human PC3 cells assessed as activation of XBPI mRNA incubated for 22 hrs after ER stress inhibitor 4-PBA exposure for 2 hrs by Western blot analysis", "type": "functional, cell-based", "summary_of_the_method": "(§2)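 PC3 cells pretreated 2 h with 4-PBA (100 μM), then compound added for a further 22 h. Viability measured by MTT. GRP78 assessed by Western blot, along with XBP1 mRNA splicing analysis. Morphology by phase contrast.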"}, "PC-3 [3]": {"tested_on": "PC-3", "experiment": "Induction of cell cycle arrest in human PC3 cells assessed as accumulation in S phase at 2 uM after 24 hrs by […]propidium iodide based flow cytometric analysis (reference value: 21 to 31.6 %)", "type": "functional"}, "PC-3 [4]": {"tested_on": "PC-3", "experiment": "Induction of cell cycle arrest in human PC3 cells assessed as accumulation in G0/G1 phase at 2 uM after 24 hrs by […]propidium iodide based flow cytometric analysis (reference value: 43.5 to 62.5 %)", "type": "functional"}, "PC-3 [5]": {"tested_on": "PC-3", "experiment": "Induction of apoptosis in human PC3 cells assessed as late apoptotic cells at 2 uM after 24 hrs by Annexin V-FITC/propidium iodide based flow cytometric analysis (reference value: 1.1 %)", "type": "functional", "summary_of_the_method": "as §1"}, "MDA-MB-231": {"tested_on": "MDA-MB-231", "experiment": "Cytotoxicity against human MDA-MB-231 cells assessed as cell growth inhibition after 24 hrs by MTT assay", "type": "functional, cell-based", "conditions": "MDA-MB-231, 24 h", "summary_of_the_method": "(§3)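 Cells seeded 24 h in RPMI 1640 + 10% FBS. RWPE-1 was kept in K-SFM with bovine pituitary extract and EGF. Cells then exposed to compounds for 24 h at 37 °C, 5% CO2, with DMSO vehicle and docetaxel as positive control. MTT added for 4 h, absorbance read at 570 nm. Triplicate runs, IC50 reported as mean of three experiments.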"}, "PC-3M [6]": {"tested_on": "PC-3M", "experiment": "Antitumor activity against human PC3M-lluc-C6 cells xenografted in athymic Balb/c mouse assessed as tumor volume at 15 mg/kg, ip administered every 2 days for 18 days (reference value: 845.6 +/- 84.3 mm'3)", "type": "functional"}, "PC-3 [7]": {"tested_on": "PC-3", "experiment": "Induction of apoptosis in human PC3 cells assessed as PARP cleavage after 24 hrs by Western blot analysis", "type": "functional, cell-based", "summary_of_the_method": "(§4)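 PC3 cells in RPMI 1640 with 10% FBS, treated with compound for timed intervals. DMSO vehicle control. Lysis in RIPA buffer, 40 μg protein per lane on SDS-PAGE, transfer to nitrocellulose. Primary antibodies overnight at 4 °C, HRP-secondary 45 min, ECL detection. GAPDH or β-actin used as loading control.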"}, "PC-3 [8]": {"tested_on": "PC-3", "experiment": "Induction of morphological changes in human PC3 cells assessed as formation of massive cytoplasmic vacuoles at 1 uM after 12 hrs by confocal microscopic analysis", "type": "functional, cell-based"}, "PC-3 [9]": {"tested_on": "PC-3", "experiment": "Induction of apoptosis in human in human PC3 cells assessed as reduction in cell viability in presence of caspase inhibitor by MTT assay"}, "PC-3 [10]": {"tested_on": "PC-3", "experiment": "Cytotoxicity in human PC3 cells assessed as reduction in cell viability after 24 hrs in presence of CHX by MTT assay", "type": "functional, cell-based", "summary_of_the_method": "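PC3 cells pretreated with 10 μM actinomycin D or 5 μM cycloheximide, then treated with compound for 24 h. Viability by MTT at 570 nm. Vacuolation imaged by phase-contrast microscopy.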"}, "PC-3 [11]": {"tested_on": "PC-3", "experiment": "Induction of ER stress in human PC3 cells assessed as GRP78 upregulation incubated for 22 hrs after ER stress inhibitor 4-PBA exposure for 2 hrs by Western blot analysis", "type": "functional, cell-based", "summary_of_the_method": "as §2"}, "PC-3 [12]": {"tested_on": "PC-3", "experiment": "Induction of apoptosis in human PC3 cells assessed as early apoptotic cells at 0.5 uM after 24 hrs by Annexin V-FITC/propidium iodide based flow cytometric analysis (reference value: 2.3 %)", "type": "functional", "summary_of_the_method": "as §1"}, "PC-3 [13]": {"tested_on": "PC-3", "experiment": "Induction of autophagy in human PC3 cells assessed as increase in p62/SQSTM1 expression after 4 hrs by Western blot analysis", "type": "functional, cell-based", "summary_of_the_method": "as §4"}, "HeLa": {"tested_on": "HeLa", "experiment": "Cytotoxicity against human HeLa cells assessed as cell growth inhibition after 24 hrs by MTT assay", "type": "functional, cell-based", "summary_of_the_method": "as §3"}, "[14]": {"experiment": "Toxicity in athymic Balb/c mouse assessed as induction of mortality at 15 mg/kg, ip administered every 2 days for 18 days", "type": "organism-based", "conditions": "in vivo", "summary_of_the_method": "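Male athymic BALB/c-nu mice, 6 weeks old, bearing subcutaneous PC3M-luc-C6 xenografts (5 × 10^6 cells, right anterior flank) were grouped (n = 5) once tumours reached about 0.1 cm3. They received a 15 mg/kg suspension intraperitoneally every 2 days for 18 days, alongside placebo and docetaxel (15 mg/kg) groups. Body weight and deaths were recorded.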"}, "PC-3M [15]": {"tested_on": "PC-3M", "experiment": "Antitumor activity against human PC3M-lluc-C6 cells xenografted in athymic Balb/c mouse assessed as tumor growth inhibition at 15 mg/kg, ip administered every 2 days for 18 days", "type": "functional", "conditions": "read-out: TGI"}, "PC-3 [16]": {"tested_on": "PC-3", "experiment": "Cytotoxicity against human PC3 cells assessed as reduction in cell viability at 1 uM after 24 hrs in presence of PI3K inhibitor 3-MA by MTT assay", "type": "functional, cell-based", "summary_of_the_method": "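PC3 cells pretreated with autophagy inhibitor 3-MA or E64d, then given 1 μM compound for 24 h. Viability measured by MTT (4 h, 570 nm). Morphology checked by phase-contrast microscopy.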"}, "PC-3 [17]": {"tested_on": "PC-3", "experiment": "Induction of cytoplasmic vacuolation in human PC3 cells assessed as formation of small vacuoles at 1 uM after 4 hrs by phase-contrast microscopic analysis", "type": "functional, cell-based", "summary_of_the_method": "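PC3 cells in RPMI 1640 with 10% FBS at 37 °C, 5% CO2, treated with 1 μM agent for 0−24 h; DMSO vehicle control. Vacuole appearance, size and number followed over time by phase-contrast microscopy at constant magnification.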"}, "K562": {"tested_on": "K562", "experiment": "Cytotoxicity against human K562 cells assessed as cell growth inhibition after 24 hrs by MTT assay", "type": "functional, cell-based", "conditions": "K562, 24 h", "summary_of_the_method": "as §3"}, "PC-3 [18]": {"tested_on": "PC-3", "experiment": "Growth inhibition of human PC3 cells at IC30 in presence of MG139 assessed as combination index by MTT assay", "type": "functional", "summary_of_the_method": "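PC3 cells incubated with increasing concentrations of compound combined with a second agent (bortezomib or partner compound). Viability determined, combination index calculated: CI < 1 synergism, = 1 additive, > 1 antagonism.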"}, "PC-3M [19]": {"tested_on": "PC-3M", "experiment": "Induction of immature autophagy i in human PC3M-lluc-C6 cells xenografted in athymic Balb/c mouse assessed as increase in LC3 protein levels at 15 mg/kg, ip administered every 2 days for 18 days by Western blot and immunohistochemical staining method", "type": "functional, organism-based", "summary_of_the_method": "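Male athymic BALB/c-nu mice (6 weeks) carried subcutaneous right-flank PC3M-luc-C6 xenografts (5 × 10^6 cells). At ~0.1 cm3 they were grouped (n = 5) and given 15 mg/kg i.p. suspension every 2 days; placebo and docetaxel 15 mg/kg were controls. Tumors were analyzed by Western blot and by immunohistochemistry (anti-LC3 1:800, anti-p62 1:500, overnight 4 °C, HRP/DAB, hematoxylin counterstain).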"}, "PC-3 [20]": {"tested_on": "PC-3", "experiment": "Induction of ER stress in human PC3 cells assessed as upregulation of GRP78 after 4 hrs by Western blot analysis", "type": "functional, cell-based", "summary_of_the_method": "as §4"}}, "note": "Activity calls are given as the source filed them. The calls are words filed in the database; no cut-off is given here."}
{"smiles": "Cc1cc(C)cc(COc2cc3c(cc2OCc2cc(C)cc(C)c2)[C@@H]2C[C@H](O)C[C@@H](C)N2CC3)c1", "note": "(racemic)", "values": [{"measurement": "Activity", "setting": "PC-3 [1]", "result": 3.1, "unit": "%"}, {"measurement": "Activity", "setting": "PC-3 [2]", "result": "inactive"}, {"measurement": "Activity", "setting": "PC-3 [3]", "result": "6.38 - 9.05%"}, {"measurement": "Activity", "setting": "PC-3 [4]", "result": "80.2 - 81.4%"}, {"measurement": "Activity", "setting": "PC-3 [5]", "result": 36.4, "unit": "%"}, {"measurement": "IC50", "setting": "MDA-MB-231", "result": 0.82, "unit": "µM"}, {"measurement": "Activity", "setting": "PC-3M [6]", "result": 410.2, "unit": "mm3"}, {"measurement": "Activity", "setting": "PC-3 [7]", "result": "Active"}, {"measurement": "Activity", "setting": "PC-3 [8]", "result": "Active"}, {"measurement": "Activity", "setting": "PC-3 [9]", "result": "inactive"}, {"measurement": "Activity", "setting": "PC-3 [10]", "result": "inactive"}, {"measurement": "Activity", "setting": "PC-3 [11]", "result": "inactive"}, {"measurement": "Activity", "setting": "PC-3 [12]", "result": 2.5, "unit": "%"}, {"measurement": "Activity", "setting": "PC-3 [13]", "result": "inactive"}, {"measurement": "IC50", "setting": "HeLa", "result": 1.65, "unit": "µM"}, {"measurement": "Activity", "setting": "[14]", "result": "Non-Toxic"}, {"measurement": "inhibition in vivo at 15 mg/kg", "setting": "PC-3M [15]", "result": 40.5, "unit": "%"}, {"measurement": "Activity", "setting": "PC-3 [16]", "result": "inactive"}, {"measurement": "Activity", "setting": "PC-3 [17]", "result": "Active"}, {"measurement": "IC50", "setting": "K562", "result": 1.44, "unit": "µM"}, {"measurement": "CI", "setting": "PC-3 [18]", "result": "0.1 - 0.3"}, {"measurement": "Activity", "setting": "PC-3M [19]", "result": "Active"}, {"measurement": "Activity", "setting": "PC-3 [20]", "result": "Active"}]}
